In brackets after ≈: the same amount, converted by molar mass. Activity calls are given as the source filed them. No cut-off for these calls is given here.
Key:
[1] = tested on: Proteus vulgaris; test: Antibacterial activity against Proteus vulgaris after 18 to 22 hrs by broth microdilution method; type: functional
Method in brief: (§1)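 Clinical respiratory-tract isolates from patients, subcultured for purity and identified conventionally. Broth microdilution per NCCLS in Mueller–Hinton II broth; each plate had growth controls (bacteria, no compound) and medium-only controls. Incubation 18–22 h at 35 °C. MIC taken as the lowest concentration giving complete growth inhibition by unaided eye.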

[2] = tested on: Helicobacter pylori; test: Antibacterial activity against Helicobacter pylori ATCC 43504 clinical isolates after 72 hrs by agar dilution method; type: functional; conditions: ATCC 43504, 72 h
Method in brief: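 Agar dilution per NCCLS. Twenty clinical strains from duodenal ulcer or gastritis patients, with ATCC 43504 as control in each session, were subcultured twice on Columbia agar plus 10% horse serum and 0.25% yeast extract (72 h, 37 °C, 10% CO₂). Inoculum of 0.5 McFarland in Wilkins Chalgren broth, about 5 × 10⁵ CFU/spot by Steer's replicator. Plates held twofold compound dilutions down to 0.0039 µg/mL and were incubated 72 h at 37 °C, 10% CO₂. MIC was the lowest concentration inhibiting visible growth.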

[3] = tested on: Staphylococcus haemolyticus; test: Antibacterial activity against Staphylococcus haemolyticus after 18 to 22 hrs by broth microdilution method; type: functional; method in brief: as §1
[4] = tested on: Helicobacter pylori; test: Antibacterial activity against metronidazole-resistant Helicobacter pylori isolate 8 after 72 hrs by agar dilution method; type: functional; conditions: isolate 8, 72 h
Method in brief: (§2)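 H. pylori clinical isolates (ATCC 43504 control each session) stored at -80 °C and subcultured twice on Columbia agar with 10% horse serum and 0.25% yeast extract. Suspensions of 0.5 McFarland were spotted by Steer's replicator at about 5 × 10⁵ CFU/spot onto agar with twofold compound dilutions. Plates were incubated 72 h at 37 °C in 10% CO₂. MIC was the lowest concentration without visible growth.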

[5] = tested on: Helicobacter pylori; test: Antibacterial activity against metronidazole-resistant Helicobacter pylori isolate 1 after 72 hrs by agar dilution method; type: functional; conditions: isolate 1, 72 h; method in brief: as §2
[6] = Cytotoxicity against human EAhy926 cells assessed as cell survival at 50 ug/mL after 24 hrs by trypan blue exclusion assay; type: cell-based, EA.hy 926; conditions: read-out: Survival
Method in brief: (§3)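 EAhy cells in DMEM (high glucose) with 10% FBS, at 1 × 10⁵/mL in exponential growth and 60–70% confluent, were exposed 24 h at 37 °C to compounds from DMSO stocks (final DMSO ≤0.5%). Controls were cells alone or with DMSO, and 1 mM sodium nitroprusside as positive control. Cells were scraped, mixed 1:1 with 0.4% Trypan blue and counted on a hemocytometer by two operators. Result given as % viable cells.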

[7] = tested on: Klebsiella pneumoniae; test: Antibacterial activity against Klebsiella pneumoniae after 18 to 22 hrs by broth microdilution method; type: functional; method in brief: as §1
[8] = tested on: Staphylococcus hominis; test: Antibacterial activity against Staphylococcus hominis after 18 to 22 hrs by broth microdilution method; type: functional; method in brief: as §1
[9] = tested on: Citrobacter freundii; test: Antibacterial activity against Citrobacter freundii after 18 to 22 hrs by broth microdilution method; type: functional; method in brief: as §1
[10] = tested on: Staphylococcus epidermidis; test: Antibacterial activity against Staphylococcus epidermidis after 18 to 22 hrs by broth microdilution method; type: functional; method in brief: as §1
[11] = tested on: Enterococcus faecalis; test: Antibacterial activity against Streptococcus faecalis after 18 to 22 hrs by broth microdilution method; type: functional; method in brief: as §1
[12] = Cytotoxicity against human EAhy926 cells assessed as cell survival at 0.05 ug/mL after 24 hrs by trypan blue exclusion assay; type: cell-based, EA.hy 926; conditions: read-out: Survival; method in brief: as §3
[13] = tested on: Staphylococcus aureus; test: Antibacterial activity against Staphylococcus aureus after 18 to 22 hrs by broth microdilution method; type: functional; method in brief: as §1
[14] = tested on: [Candida] sake; test: Antifungal activity against Candida sake after 24 hrs by broth microdilution method; type: functional; conditions: Fermentozyma sake
Method in brief: (§4)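 Candida isolates from respiratory-tract specimens, tested by NCCLS broth microdilution in Sabouraud dextrose broth. Serial compound dilutions inoculated to 10³/mL, with fungus-only and medium-only controls. Incubated 24 h at 37 °C. MIC was the lowest concentration with complete visible growth inhibition.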

[15] = tested on: AGS; test: Antiinflammatory activity in human AGS cells assessed as inhibition of IL-8 production at 0.5 ug/mL after 24 hrs; type: functional, cell-based
Method in brief: (§5)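 AGS gastric adenocarcinoma cells were grown in F-12K with 10% FBS. They were seeded at 1 × 10⁵/mL for 24 h, preincubated 1 h with compound at 5 or 0.5 µg/mL, then exposed to H. pylori.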

[16] = tested on: Klebsiella oxytoca; test: Antibacterial activity against Klebsiella oxytoca after 18 to 22 hrs by broth microdilution method; type: functional; method in brief: as §1
[17] = tested on: Enterobacter; test: Antibacterial activity against Enterobacter after 18 to 22 hrs by broth microdilution method; type: functional; method in brief: as §1
[18] = Cytotoxicity against human EAhy926 cells assessed as cell survival at 5 ug/mL after 24 hrs by MTT assay; type: cell-based, EA.hy 926; conditions: read-out: Survival
[19] = Cytotoxicity against human EAhy926 cells assessed as cell survival at 0.5 ug/mL after 24 hrs by MTT assay; type: cell-based, EA.hy 926; conditions: read-out: Survival
[20] = tested on: Helicobacter pylori; test: Antibacterial activity against metronidazole-resistant Helicobacter pylori isolate 20 after 72 hrs by agar dilution method; type: functional; conditions: isolate 20, 72 h; method in brief: as §2
[21] = tested on: AGS; test: Antiinflammatory activity in human AGS cells assessed as inhibition of IL-8 production at 5 ug/mL after 24 hrs; type: functional, cell-based; method in brief: as §5
[22] = tested on: Candida albicans; test: Antifungal activity against Candida albicans after 24 hrs by broth microdilution method; type: functional; method in brief: as §4
[23] = tested on: Helicobacter pylori; test: Antibacterial activity against metronidazole-resistant Helicobacter pylori isolate 18 after 72 hrs by agar dilution method; type: functional; conditions: isolate 18, 72 h; method in brief: as §2
[24] = tested on: Klebsiella aerogenes; test: Antibacterial activity against Enterobacter aerogenes after 18 to 22 hrs by broth microdilution method; type: functional; method in brief: as §1
[25] = tested on: Escherichia coli; test: Antibacterial activity against Escherichia coli after 18 to 22 hrs by broth microdilution method; type: functional; method in brief: as §1
[26] = Cytotoxicity against human EAhy926 cells assessed as cell survival at 5 ug/mL after 24 hrs by trypan blue exclusion assay; type: cell-based, EA.hy 926; conditions: read-out: Survival; method in brief: as §3
[27] = tested on: Helicobacter pylori; test: Antibacterial activity against metronidazole-resistant Helicobacter pylori NCTC 11637 after 72 hrs by agar dilution method; type: functional; conditions: NCTC 11637, 72 h; method in brief: as §2
[28] = tested on: Pichia kudriavzevii; test: Antifungal activity against Candida krusei after 24 hrs by broth microdilution method; type: functional; method in brief: as §4
[29] = Cytotoxicity against human EAhy926 cells assessed as cell survival at 0.5 ug/mL after 24 hrs by trypan blue exclusion assay; type: cell-based, EA.hy 926; conditions: read-out: Survival; method in brief: as §3
[30] = tested on: AGS (Homo sapiens); test: Cytotoxicity against human AGS cells assessed as cell survival at 50 ug/mL after 24 hrs by MTT assay

SMILES	MIC [1]	MIC50 [2]	MIC90 [2]	MIC [3]	MIC [4]	MIC [5]	viability at 24 h, 50 ug/mL [6]	MIC [7]	MIC [8]	MIC [9]	MIC [10]	MIC [11]	viability at 24 h, 0.05 ug/mL [12]	MIC [13]	MIC [14]	inhibition [15]	MIC [16]	MIC [17]	viability at 24 h, 5 ug/mL [18]	viability at 24 h, 0.5 ug/mL [19]	also measured
COc1ccc2oc(=O)c(C(=O)Nc3ccc(C(=O)O)cc3)cc2c1	> 128 µg/mL	4 µg/mL (≈ 11.8 µM)	8 µg/mL (≈ 23.6 µM)	> 128 µg/mL	4 µg/mL (≈ 11.8 µM)	8 µg/mL (≈ 23.6 µM)	62%	> 128 µg/mL	> 128 µg/mL	> 128 µg/mL	> 128 µg/mL	> 128 µg/mL	85%	> 128 µg/mL	> 128 µg/mL	inactive	> 128 µg/mL	> 128 µg/mL	99%	99%	MIC [20]: 4 µg/mL (≈ 11.8 µM); inhibition [21]: inactive; MIC [22]: > 128 µg/mL; MIC [23]: 4 µg/mL (≈ 11.8 µM); MIC [24]: > 128 µg/mL; MIC [25]: > 128 µg/mL; viability at 24 h, 5 ug/mL [26]: 69%; MIC [27]: 4 µg/mL (≈ 11.8 µM); MIC [28]: > 128 µg/mL
CCOC(=O)c1ccc(NC(=O)c2cc3cc(Br)cc(Cl)c3oc2=O)cc1	> 128 µg/mL	8 µg/mL (≈ 17.8 µM)	16 µg/mL (≈ 35.5 µM)	> 128 µg/mL	4 µg/mL (≈ 8.88 µM)	8 µg/mL (≈ 17.8 µM)	58%	> 128 µg/mL	> 128 µg/mL	> 128 µg/mL	> 128 µg/mL	> 128 µg/mL	94%	> 128 µg/mL	> 128 µg/mL	inactive	> 128 µg/mL	> 128 µg/mL	75%	98%	viability at 24 h, 0.5 ug/mL [29]: 86%; MIC [20]: 8 µg/mL (≈ 17.8 µM); inhibition [21]: inactive; viability at 24 h, 50 ug/mL [30]: 64%; MIC [22]: > 128 µg/mL; MIC [23]: 8 µg/mL (≈ 17.8 µM); MIC [24]: > 128 µg/mL; MIC [25]: > 128 µg/mL; viability at 24 h, 5 ug/mL [26]: 71%; MIC [27]: 16 µg/mL (≈ 35.5 µM); MIC [28]: > 128 µg/mL
CCOC(=O)c1ccc(NC(=O)c2cc3cc(O)ccc3oc2=O)cc1	> 128 µg/mL	4 µg/mL (≈ 11.3 µM)	8 µg/mL (≈ 22.6 µM)	> 128 µg/mL	2 µg/mL (≈ 5.66 µM)	4 µg/mL (≈ 11.3 µM)	77%	> 128 µg/mL	> 128 µg/mL	> 128 µg/mL	> 128 µg/mL	> 128 µg/mL	93%	> 128 µg/mL	> 128 µg/mL	inactive	> 128 µg/mL	> 128 µg/mL	99%	99%	viability at 24 h, 0.5 ug/mL [29]: 83%; MIC [20]: 2 µg/mL (≈ 5.66 µM); inhibition [21]: inactive; viability at 24 h, 50 ug/mL [30]: 82%; MIC [22]: > 128 µg/mL; MIC [23]: 8 µg/mL (≈ 22.6 µM); MIC [24]: > 128 µg/mL; MIC [25]: > 128 µg/mL; viability at 24 h, 5 ug/mL [26]: 80%; MIC [27]: 8 µg/mL (≈ 22.6 µM); MIC [28]: > 128 µg/mL
CCOC(=O)c1ccc(NC(=O)c2cc3ccc(O)cc3oc2=O)cc1	> 128 µg/mL	8 µg/mL (≈ 22.6 µM)	8 µg/mL (≈ 22.6 µM)	> 128 µg/mL	4 µg/mL (≈ 11.3 µM)	8 µg/mL (≈ 22.6 µM)	64%	> 128 µg/mL	> 128 µg/mL	> 128 µg/mL	> 128 µg/mL	> 128 µg/mL	96%	> 128 µg/mL	> 128 µg/mL	inactive	> 128 µg/mL	> 128 µg/mL	82%	99%	viability at 24 h, 0.5 ug/mL [29]: 95%; MIC [20]: 2 µg/mL (≈ 5.66 µM); inhibition [21]: inactive; viability at 24 h, 50 ug/mL [30]: 78%; MIC [22]: > 128 µg/mL; MIC [23]: 8 µg/mL (≈ 22.6 µM); MIC [24]: > 128 µg/mL; MIC [25]: > 128 µg/mL; viability at 24 h, 5 ug/mL [26]: 92%; MIC [27]: 8 µg/mL (≈ 22.6 µM); MIC [28]: > 128 µg/mL

— ChEMBL document CHEMBL1208768, “Synthesis, selective anti-Helicobacter pylori activity, and cytotoxicity of novel N-substituted-2-oxo-2H-1-benzopyran-3-carboxamides” (Bioorg Med Chem Lett, 2010)
